Test results taken from ChEMBL document CHEMBL4350969, “Falcipain Inhibitors Based on the Natural Product Gallinamide A Are Potent in Vitro and in Vivo Antimalarials” (J Med Chem, 2019).
Active and inactive are the calls of the source. No cut-off for these calls is given here.

Legend:
[1] = biological target: T1, Cysteine protease falcipain-3 (Plasmodium falciparum, UniProt Q9NAW4); assay: Inhibition of Plasmodium falciparum N-terminal His-tagged falcipain-3 (33 residues) expressed in Escherichia coli M15 pREP4 using Z-Leu-Arg-AMC as substrate measured after 30 mins by spectrofluorometric method
T1 sequence (Q9NAW4 whole entry): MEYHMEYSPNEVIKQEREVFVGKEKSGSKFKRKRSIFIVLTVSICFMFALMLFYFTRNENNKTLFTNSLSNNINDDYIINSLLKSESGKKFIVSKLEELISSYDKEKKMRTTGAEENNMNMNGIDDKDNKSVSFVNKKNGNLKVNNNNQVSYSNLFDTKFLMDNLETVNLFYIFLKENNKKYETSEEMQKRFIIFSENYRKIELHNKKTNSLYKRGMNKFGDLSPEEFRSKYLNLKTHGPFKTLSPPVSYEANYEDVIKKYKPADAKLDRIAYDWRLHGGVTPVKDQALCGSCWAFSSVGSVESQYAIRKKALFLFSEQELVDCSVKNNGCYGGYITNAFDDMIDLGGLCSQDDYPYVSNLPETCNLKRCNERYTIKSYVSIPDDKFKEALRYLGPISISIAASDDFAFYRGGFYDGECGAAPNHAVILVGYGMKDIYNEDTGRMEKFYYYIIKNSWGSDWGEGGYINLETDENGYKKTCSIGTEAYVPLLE
In short: (§1)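 Recombinant heterologously expressed FP2 or FP3; inhibition measured by continuous kinetic cleavage of fluorogenic substrate Z-Leu-Arg-AMC.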

[2] = Drug metabolism in human liver microsomes assessed as N-demethylation at 10 uM measured after 60 mins in presence of NADPH-generating system by UPLC-MS analysis; type: ADME, Microsome; conditions: 1 h
[3] = tested on: Plasmodium berghei; assay: Antimalarial activity against Plasmodium berghei ANKA infected in specific pathogen-free C57BL/6 mouse assessed as reduction in parasitemia at 12.5 to 50 mg/kg, ip administered at 72 hrs post-infection and measured daily up to 35 days post-infection by rapid staining-based microscopic analysis; type: functional, organism-based
In short: (§2)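 Peters 4-day suppressive test: female C57BL/6 mice, 8–9 weeks old, inoculated i.p. with 10^6 PbA-parasitized red cells in 200 µL Alsever's medium. Compound in DMSO diluted in saline (50, 25, 12.5, 6.25 mg/kg) or vehicle, 200 µL i.p. at 4, 24, 48 and 72 h. Daily tail-vein smears, Rapid Stain, % parasitemia by microscopy; cure = healthy, no parasitemia at day 35; 5 mice/group, mean ± SEM.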

[4] = Drug metabolism in mouse liver microsomes assessed as N-demethylation at 10 uM measured after 60 mins in presence of NADPH-generating system by UPLC-MS analysis; type: ADME, Microsome; conditions: 1 h
[5] = tested on: Plasmodium falciparum; assay: Antimalarial activity against synchronized ring stage CQ-resistant Plasmodium falciparum W2 infected in human erythrocytes incubated for 24 hrs followed by compound washout and subsequent compound addition and measured after 48 hrs by YOYO-1 probe-based flow cytometry; type: functional, organism-based
[6] = biological target: T2, Falcipain 2 (Plasmodium falciparum, UniProt Q9N6S8); assay: Inhibition of Plasmodium falciparum N-terminal His6-tagged falcipain-2 (35 residues) expressed in Escherichia coli M15 pREP4 using Z-Lue-Arg-AMC as substrate measured after 30 mins by spectrofluorometric method; in short: as §1
T2 sequence (Q9N6S8 whole entry): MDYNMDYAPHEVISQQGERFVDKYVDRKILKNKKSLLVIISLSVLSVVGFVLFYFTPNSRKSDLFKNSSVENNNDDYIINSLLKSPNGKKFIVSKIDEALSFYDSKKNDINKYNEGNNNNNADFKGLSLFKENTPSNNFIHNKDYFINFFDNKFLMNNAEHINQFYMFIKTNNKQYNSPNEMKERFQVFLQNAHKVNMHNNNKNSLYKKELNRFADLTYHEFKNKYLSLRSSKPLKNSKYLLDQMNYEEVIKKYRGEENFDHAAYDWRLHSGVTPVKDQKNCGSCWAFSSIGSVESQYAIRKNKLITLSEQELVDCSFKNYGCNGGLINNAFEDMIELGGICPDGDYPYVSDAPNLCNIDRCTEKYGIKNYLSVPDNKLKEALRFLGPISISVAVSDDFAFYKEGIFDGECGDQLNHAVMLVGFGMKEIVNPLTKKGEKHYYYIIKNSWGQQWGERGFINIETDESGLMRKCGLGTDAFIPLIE

[7] = Half life in Swiss mouse plasma at 1 ug/ml by UPLC-MS analysis; type: ADME, cell-free
In short: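 Fresh whole blood from non-fasted male Swiss outbred mice; plasma separated by centrifugation. Compound spiked to 1 μg/mL final (0.2% DMSO, 0.4% acetonitrile), kept at 37 °C; aliquots taken over 4 h (n=3 per time point), snap-frozen, protein precipitated with acetonitrile, UPLC-MS (ESI+) against matrix calibration standards. Exponential decay fit gives k; half-life = ln(2)/k.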

[8] = tested on: Plasmodium falciparum; assay: Induction of morphological changes in synchronized ring stage Plasmodium falciparum W2 infected in human erythrocytes assessed as swollen food vacuoles with accumulated hemoglobin at 300 nM measured after 36 hrs by Giemsa staining-based photomicrographic method; type: functional, organism-based
In short: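 Synchronized W2 P. falciparum cultures exposed from ring stage for 36 h to compound (4.5–10,000 nM range), with E-64 and 0.1% DMSO controls; thin smears methanol-fixed, Giemsa-stained and photographed.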

[9] = tested on: HEK293; assay: Cytotoxicity against HEK293 cells assessed as reduction in cell viability at 25 uM measured after 18 hrs by alamar blue assay; type: cell-based; conditions: human, hek293, 18 h
[10] = tested on: Plasmodium falciparum; assay: Antimalarial activity against synchronized ring stage CQ-sensitive Plasmodium falciparum 3D7 infected in human erythrocytes incubated for 24 hrs followed by compound washout and subsequent compound addition and measured after 48 hrs by YOYO-1 probe-based flow cytometry; type: functional, organism-based
[11] = Half life in Swiss mouse blood at 1 ug/ml by UPLC-MS analysis; type: ADME, tissue-based; conditions: whole blood
[12] = tested on: Plasmodium berghei; assay: Antimalarial activity against Plasmodium berghei ANKA infected in specific pathogen-free C57BL/6 mouse assessed as reduction in disease severity at 100 mg/kg, po administered once daily for 4 days measured up to 35 days post-infection by rapid staining-based microscopic analysis; type: functional, organism-based
In short: (§3)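 Female C57BL/6 mice, 8–9 weeks old, inoculated i.p. with 10^6 P. berghei ANKA-parasitized red cells. Compound dissolved in DMSO, diluted in 154 mM NaCl, given by oral gavage at 100 mg/kg on days 4, 5, 6 and 7 post-infection. Tail-vein thin smears stained with Rapid Stain, % parasitemia by microscopy; mice euthanized at signs of severe disease.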

[13] = Intrinsic clearance in mouse liver microsomes assessed per mg protein at 1 uM measured after 60 mins in presence of NADPH-generating system by UPLC-MS analysis; type: ADME, Microsome; conditions: read-out: CLH
[14] = tested on: Plasmodium berghei; assay: Antimalarial activity against Plasmodium berghei ANKA infected in specific pathogen-free C57BL/6 mouse assessed as mouse survival at 25 to 50 mg/kg, ip administered at 72 hrs post-infection by rapid staining-based microscopic analysis
[15] = Drug metabolism in mouse liver microsomes assessed as N,N-bis-demethylation at 10 uM measured after 60 mins in presence of NADPH-generating system by UPLC-MS analysis; type: ADME, Microsome; conditions: 1 h
[16] = tested on: Plasmodium berghei; assay: Antimalarial activity against Plasmodium berghei ANKA infected in specific pathogen-free C57BL/6 mouse assessed as reduction in parasitemia at […] to 12.5 mg/kg, ip administered at 72 hrs post-infection and measured daily up to 35 days post-infection by rapid staining-based microscopic analysis; type: functional, organism-based; in short: as §2
[17] = Drug metabolism in human liver microsomes assessed as N,N-bis-demethylation at 10 uM measured after 60 mins in presence of NADPH-generating system by UPLC-MS analysis; type: ADME, Microsome; conditions: 1 h
[18] = tested on: Plasmodium berghei; assay: Antimalarial activity against Plasmodium berghei ANKA infected in specific pathogen-free C57BL/6 mouse assessed as reduction in parasitemia at 50 mg/kg, ip administered once daily for 4 days measured up to 35 days post-infection by rapid staining-based microscopic analysis; type: functional, organism-based
In short: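 Established-infection model: female C57BL/6 mice inoculated i.p. with 10^6 PbA-parasitized red cells; compound in DMSO diluted in saline given i.p. at 50 mg/kg on days 4, 5, 6 and 7 post-infection, chloroquine 50 mg/kg as comparator, vehicle controls; 7 mice per group. Tail-vein smears, % parasitemia by microscopy, mean ± SEM; survival recorded.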

[19] = tested on: Plasmodium berghei; assay: Antimalarial activity against Plasmodium berghei ANKA infected in specific pathogen-free C57BL/6 mouse assessed as reduction in parasitemia at 100 mg/kg, po administered once daily for 4 days measured up to 35 days post-infection by rapid staining-based microscopic analysis; type: functional, organism-based; in short: as §3
[20] = tested on: Plasmodium berghei; assay: Antimalarial activity against Plasmodium berghei ANKA infected in specific pathogen-free C57BL/6 mouse assessed as reduction in parasitemia at 25 to 50 mg/kg, ip administered at 72 hrs post-infection and measured daily up to 35 days post-infection by rapid staining-based microscopic analysis; type: functional, organism-based; in short: as §2

Structure (SMILES)	IC50 [1]	Drug metabolism [2]	Activity [3]	Drug metabolism [4]	IC50 [5]	IC50 [6]	half-life at 1 ug/ml [7]	Activity [8]	Activity [9]	IC50 [10]	half-life at 1 ug/ml [11]	Activity [12]	microsomal CLint at 1 µM [13]	Survival [14]	Drug metabolism [15]	Activity [16]	Drug metabolism [17]	Activity [18]	Activity [19]	Activity [20]
COC1=CC(=O)N(C(=O)/C=C/[C@H](C)NC(=O)[C@H](CC(C)C)NC(=O)[C@H](CC2CCCCC2)NC(=O)C2CCN(C)CC2)[C@H]1Cc1c[nH]c2ccccc12.O=C(O)C(F)(F)F	117 nM	Metabolite_Detected	Active	Metabolite_Detected	28 nM	31 nM	2.1 h	Active	Non-Toxic	26 nM	0.683 h	–	–	–	–	–	–	–	–	–
COC1=CC(=O)N(C(=O)/C=C/[C@H](CCc2ccccc2)NC(=O)[C@H](CC(C)C)NC(=O)[C@H](CC(C)C)NC(=O)[C@H](C(C)C)N(C)C)[C@H]1Cc1c[nH]c2ccccc12.O=C(O)C(F)(F)F	112 nM	–	–	–	4 nM	33 nM	6.22 h	Active	Non-Toxic	1 nM	4.55 h	Active	787 µL/min/mg	>35 days	Metabolite_Detected	Active	Metabolite_Detected	Active	Active	–
COC1=CC(=O)N(C(=O)/C=C/[C@H](C)NC(=O)[C@H](CC(C)C)NC(=O)[C@H](CC(C)C)NC(=O)C2CCN(C)CC2)[C@H]1Cc1c[nH]c2ccccc12.O=C(O)C(F)(F)F	79 nM	Metabolite_Detected	–	Metabolite_Detected	49 nM	29 nM	1.37 h	Active	Non-Toxic	42 nM	0.283 h	–	–	–	–	–	–	–	–	Active
